Screening results as filed in PubChem.
RGS4 inh = human RGS4 inhibition | P49798 | 310,000 tested, 0.45% active | AID 463165 | B-score at 10 µM | HEK293 M3R/RGS4 inducible, Fluo-4 calcium flux; active compounds read high; triggered by carbachol at its EC20;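 active = B-score, a plate-corrected calcium signal, over three deviations above library mean, with baseline fluorescence within five deviations of library mean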;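 also: RGS4 expression induced by doxycycline in cells with stable M3 receptor; B-score is computed from the integrated fluorescence ratio over baseline after carbachol; higher B-score means a larger calcium signal and so more RGS4 inhibition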
Target sequence (P49798 whole entry, looked up): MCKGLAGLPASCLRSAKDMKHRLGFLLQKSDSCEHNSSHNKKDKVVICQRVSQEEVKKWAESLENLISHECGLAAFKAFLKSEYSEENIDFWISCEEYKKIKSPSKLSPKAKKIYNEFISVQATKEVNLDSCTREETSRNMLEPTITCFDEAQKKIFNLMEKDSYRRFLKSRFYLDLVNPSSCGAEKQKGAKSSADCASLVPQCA
RGS4 act = RGS4 potentiation or activation | HEK293 M3R/inducible RGS4, carbachol calcium flux Fluo4; active compounds read low | B-score at 10 µM | 310,000 tested, 0.92% active | AID 463111;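 active = B-score of the integrated calcium signal more than 4 SD below the library mean, with starting fluorescence not abnormally high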;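 also: negative B-score means reduced calcium response which marks RGS4 activation or potentiation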
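System: HEK293 FlpIn-TREx cells, stable M3R, doxycycline-inducible RGS4. Timing: overnight RGS4 induction, 30 min dye load 37 °C, 20 min compound RT. Also added: carbachol, ECmax concentration. Measured by: Fluo4 fluorescence kinetic imaging of calcium. Evaluation: integrated calcium ratio converted to B score.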
MrgX1 antag = human MrgX1 receptor antagonism, primary screen | MRGX1-HEK293 calcium flux, Fluo-4, BAM8-22 antagonism; active compounds read low | B-score at 10 µM | Q96LB2 | AID 588676 | 310,000 tested, 1.3% active;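 active = calcium-response B-score plate-corrected more than 3 library SD below zero, starting fluorescence within 5 deviations, no agonist response on first addition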;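 also: peak minus trough fluorescence over baseline after final BAM8-22 challenge near maximal dose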
Target sequence (Q96LB2 whole entry, looked up): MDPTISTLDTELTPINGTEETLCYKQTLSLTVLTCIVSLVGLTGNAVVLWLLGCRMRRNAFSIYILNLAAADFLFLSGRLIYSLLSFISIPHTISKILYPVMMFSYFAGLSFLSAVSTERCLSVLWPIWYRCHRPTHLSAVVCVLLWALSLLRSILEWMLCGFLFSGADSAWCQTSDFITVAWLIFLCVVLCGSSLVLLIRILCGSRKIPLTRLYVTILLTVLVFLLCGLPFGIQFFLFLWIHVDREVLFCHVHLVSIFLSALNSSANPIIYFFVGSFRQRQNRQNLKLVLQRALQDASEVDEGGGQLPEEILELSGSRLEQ
MrgX1 allo act = human MrgX1 positive allosteric modulation, primary screen | Q96LB2 | MrgX1-HEK293, Fluo-4 calcium flux, FDSS; active compounds read high | B-score at 10 µM | 310,000 tested, 0.63% active;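 active = plate-corrected calcium response at least 3 library SD above typical, normal starting fluorescence, not activating the receptor alone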;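 also: compound read alongside a low EC10 to EC30 dose of BAM8-22 agonist; peak minus trough fluorescence over baseline measured at the second addition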
MrgX1 ag = agonists of human MrgX1 receptor | Q96LB2 | MrgX1-HEK293 cells, Fluo-4 calcium fluorescence, agonist mode; active compounds read high | B-score at 10 µM | 310,000 tested, 0.44% active;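 active = calcium response B-score plate-corrected fluorescence ratio at least 3 library SD, with starting fluorescence B-score inside 5 SD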
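System: HEK293 cells stably expressing human MrgX1 receptor; Dosing: test compound in the initial addition of three; Schedule: overnight plating, then 30 min 37 °C plus 30 min room-temperature dye loading; Detection: kinetic calcium dye fluorescence, Fluo-4 NW; Controls: per-plate positive and negative controls for Z′ factor.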
RGS4 block valid = validation of RGS4 inhibitors | AID 492999 | shares compounds with RGS4 inh | 1,700 tested, 65% active | calcium response, % at 10 µM | HEK293 M3R/RGS4, carbachol calcium Fluo-4 fluorescence; carbachol added at its EC20; 0 = buffer wells, 100 = carbachol control;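 active = duplicate-averaged calcium response above the buffer-only control mean plus 5 SD of those controls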;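 also: integrated fluorescence ratio F max minus min over baseline F0; higher response in RGS4-induced cells means RGS4 inhibition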
M3R Ca ctr = non-induced cell nonspecific activity of RGS4 inhibitors. activity (percent), % at 10 µM. 1,900 tested, 20% active. HEK293 M3R non-induced, carbachol calcium Fluo-4; submaximal (EC20) carbachol stimulus; buffer wells 0%, carbachol control wells 100%. shares compounds with RGS4 inh; call rule not given here;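 also: RGS4 induction absent so cells express M3R without RGS4; higher means more calcium signal and flags a non-specific hit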
RGS4 inh ctr2 = second counter-screen for RGS4 inhibitors: non-induced cells without carbachol. AID 493001. 1,900 tested, 22% active. HEK293 M3R/RGS4 non-induced, Fluo-4 calcium, no carbachol; normalised: buffer wells 0%, carbachol wells 100%. shares compounds with RGS4 inh. calcium response (agonist-mode artifact), % at 10 µM;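 active = duplicate-averaged calcium rise in uninduced cells above buffer wells' mean plus 5 SD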
The depositor's hits bear a star; i = inactive; nt = no result given. Rows were chosen to be rich in hits. Some 3.5% of all compounds tested hit in one or more screens of this group.

SMILES	RGS4 inh	RGS4 act	MrgX1 antag	MrgX1 allo act	MrgX1 ag	RGS4 block valid	M3R Ca ctr	RGS4 inh ctr2
CC(=O)N1CCN(C2=Nc3cccc4cccc2c34)CC1	i	i	i	i	i	nt	nt	nt
CCC(C)c1ccccc1N1CC(C(=O)Nc2ccc(C)c(S(=O)(=O)N3CCOCC3)c2)CC1=O (stereo unspecified)	i	i	i	i	i	nt	nt	nt
CCOc1cc(/C=N/NC(=O)c2cc3c(ccc4ccccc43)o2)ccc1O	i	i	i	i	i	nt	nt	nt
O=c1c2ccccc2nc2c3ccccc3c(NCc3ccccn3)nn12	13.6*	i	i	i	i	11.5%*	i	i
COC(=O)c1ccc(-n2ccnc2)cc1	i	i	i	i	i	nt	nt	nt
Cc1c(OCC(=O)N[C@@H](Cc2ccccc2)C(=O)O)ccc2c3c(c(=O)oc12)CCC3	i	i	i	i	i	i	i	i
O=C(CCCN1C(=O)c2cccc3cccc(c23)C1=O)NCc1cccs1	i	i	i	i	i	nt	nt	nt
CC(=O)OCCCNc1cc(Sc2ccc(C)cc2)c2nonc2c1[N+](=O)[O-]	i	i	i	i	i	nt	nt	nt
Cc1ccc(-c2cc(-c3ccc(F)cc3)nc(N)c2C#N)o1	5.97*	i	i	i	i	i	i	i
O=C(CSCC(=O)N1CCN(c2ccccc2)CC1)Nc1nc(-c2ccc(Cl)s2)cs1	i	i	i	i	i	i	i	i
CN(C)CCCNC(=O)/C(=C\c1ccc(-c2ccc(Br)cc2)o1)NC(=O)c1ccccc1	i	i	i	i	i	nt	nt	nt
C/C(=N\NC(=O)c1c(Cl)cnn1C)c1ccc(NC(=O)c2ccncc2)cc1	9.55*	i	i	i	i	i	i	i
CCOC(=O)C1=C(CS(=O)(=O)c2ccc(Cl)cc2)NC(=O)NC1c1ccc(O)c(OC)c1 (stereo unspecified)	i	i	i	i	i	nt	nt	nt
CC(=O)N1N=C(c2c(-c3ccccc3)c3cc(Br)ccc3[nH]c2=O)CC1c1ccco1 (stereo unspecified)	7.49*	i	i	i	i	20.5%*	i	i
COc1ccccc1CNC(=O)CN(C)S(=O)(=O)c1ccc(Br)s1	i	i	i	i	i	nt	nt	nt
CCOc1ccc(-c2c(C(=O)N/N=C/c3ccoc3)nnn2-c2nonc2N)cc1	i	i	i	i	i	nt	nt	nt
CCCc1[nH]nc2c1C(c1cn[nH]c1-c1ccc(F)cc1)C(C#N)=C(N)O2 (stereo unspecified)	16.4*	i	i	i	i	38.5%*	43.5%*	15.0%*
COCCCNC(=O)c1cn(Cc2c(F)cccc2Cl)nn1	5.09*	i	i	i	i	i	i	i
Cc1ccccc1NC(=O)Cc1nnc(N)s1	i	i	i	i	i	nt	nt	nt
Cc1ccc(S(=O)(=O)NCCC(=O)N2CCN(S(=O)(=O)c3ccccc3)CC2)cc1C	i	i	i	i	i	nt	nt	nt
Cc1ccc(-c2nc3c(c(=O)[nH]c(=O)n3Cc3ccccc3)n2Cc2ccccc2)o1	8.18*	i	nt	nt	nt	24.0%*	i	7.0%*
O=C(O)c1ccc(N2CCc3ccccc32)c([N+](=O)[O-])c1	i	i	i	i	i	nt	nt	nt
COc1ccc(C(=O)N/C(=C\c2cn(S(=O)(=O)N(C)C)c3ccccc23)C(=O)NCCCN2CCOCC2)cc1	i	i	i	i	i	nt	nt	nt
Nc1ccccc1C(O)(Cc1ccccc1)c1ccccc1 (stereo unspecified)	i	i	i	i	i	nt	nt	nt
COCCn1ccc2c(OCC(=O)NCCc3ccccc3)cccc2c1=O	i	i	i	i	i	nt	nt	nt
SMILES	RGS4 inh	RGS4 act	MrgX1 antag	MrgX1 allo act	MrgX1 ag	RGS4 block valid	M3R Ca ctr	RGS4 inh ctr2
CCOC(=O)N1CCN(C(=O)c2c[nH]c3ccc(S(=O)(=O)N(C)c4ccccc4C)cc3c2=O)CC1	i	i	i	i	i	nt	nt	nt
Cc1ccc(Cn2cccc2/C=C2/C(=N)N3C=CSC3=NC2=O)cc1	i	i	i	i	i	i	i	i
O=C(O)CCN(CC(=O)c1ccc(Cl)cc1)S(=O)(=O)c1ccc([N+](=O)[O-])cc1	nt	nt	i	i	i	nt	nt	nt
O=C1NC2(CCCCCC2)N=C1c1ccc(Br)cc1	i	i	i	i	i	nt	nt	nt
COc1ccc(/C(C)=N/NC(=O)c2ccncc2)cc1	i	i	i	i	i	nt	nt	nt
CCN(CC)CCNC(=O)CCN1N=C(c2ccccc2)CCC1=O	i	i	i	i	i	nt	nt	nt
CCCCC(NC(=O)COc1cc2c(c3oc(=O)cc(C)c13)CCC(C)(C)O2)C(=O)O (stereo unspecified)	5.66*	i	i	i	i	i	i	i
CC1CC(NC(=O)c2c(O)nc3sccn3c2=O)CC(C)(C)C1 (stereo unspecified)	13.7*	i	i	i	i	22.0%*	48.5%*	i
CCCC(=O)Nc1ccc(C=C(C(C)=O)C(C)=O)cc1	16.5*	i	i	i	i	31.5%*	30.0%*	i
Clc1ccc(OCc2noc(-c3ccsc3)n2)c(Cl)c1	i	i	i	i	i	nt	nt	nt
COc1cc(/C=C/C(=O)O)ccc1O	i	i	i	i	i	nt	nt	nt
Cc1ccc(Nc2nc(N)nc(CN3CCN(Cc4ccc5c(c4)OCO5)CC3)n2)c(C)c1	i	i	i	i	i	nt	nt	nt
Cc1cc2nc(CS)[nH]c2cc1C	5.92*	i	i	i	i	28.0%*	i	i
CC(C)(C)C1CCc2nc(NC(=O)Cc3cn4ccsc4n3)sc2C1 (stereo unspecified)	7.12*	i	i	i	i	16.0%*	i	i
COc1ccc(Nc2cc(Cl)nc(N)n2)cc1OC	6.14*	i	i	i	i	6.0%*	i	i
